Assay outcomes deposited in PubChem by several laboratories.
Most compounds without a hit are left out; they make up all but 1.6% or so of the library.
PAD4 FP inh = human PAD4 inhibitors, primary screen, biochemical, fluorescence polarization, 1536-well format; AID 485272, 2010; 330,000 tested, 0.41% active; Protein-arginine deiminase type-4 (Homo sapiens), Q9UM07; recombinant PAD4, RCA probe fluorescence polarization; inhibition, % at 6.36 µM;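 active = percent inhibition above a cutoff equal to the mean of all tested compounds plus 3 SD, cut at about 15% in these data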;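 also: 0% = PAD4 with RCA probe and DMSO and 100% = probe without PAD4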
Apaf-1 inh = inhibitors of human Apaf-1 apoptosome, primary screen, biochemical, DEVD-Rh110 fluorescence, uHTS; Apoptotic protease-activating factor 1 (Homo sapiens), O14727; reconstituted apoptosome caspase-3 activity; inhibition, % at 20 µM; 330,000 tested, 0.71% active; active = inhibition of at least 40% at 20 µM;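 also: plate controls were DMSO wells for no effect and DEVD-CHO caspase inhibitor wells for full effect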
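Material: cell-free apoptosome with Apaf-1, procaspase-3 and caspase-9; Buffer or medium: Hepes pH 7.5 with detergent and BSA; Reagent: cytochrome c trigger plus (Z-DEVD)2-Rh110 caspase-3 substrate; Times: compound with Apaf-1, dATP, procaspase-3 30 min, then 50 min reaction, room temperature; Technique: Rh110 fluorescence intensity.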
GSTO1 counter = inhibitors of recombinant GSTO1, primary screen, counter-screen for RBBP9 inhibitor project, biochemical, fluorescence polarization | activity-based probe fluorescence polarization | Glutathione S-transferase omega-1 (Homo sapiens), P78417 | inhibition, % at 5.96 µM | 300,000 tested, 1.1% active;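 active = inhibition above the campaign mean inhibition plus 3 SD, cut at about 35% in these data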;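 also: 0% = GSTO1-1 with DMSO and 100% = wells lacking GSTO1-1 enzyme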
Target sequence (P78417 whole entry, looked up): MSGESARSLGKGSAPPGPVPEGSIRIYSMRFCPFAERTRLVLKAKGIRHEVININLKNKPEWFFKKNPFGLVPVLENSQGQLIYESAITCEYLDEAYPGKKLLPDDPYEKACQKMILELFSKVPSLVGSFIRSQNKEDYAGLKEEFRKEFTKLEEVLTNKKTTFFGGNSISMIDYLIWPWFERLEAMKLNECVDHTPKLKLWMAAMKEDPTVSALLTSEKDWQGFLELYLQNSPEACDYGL
UBC9 SUMO inh = inhibitors of in vitro SUMOylation cascade, primary screen, biochemical, HTRF, uHTS; 290,000 tested, 0.36% active; inhibition, % at 35 µM; HTRF SUMOylation assay, SAE1/SAE2 + UBC9; SUMO-conjugating enzyme UBC9 (Homo sapiens), P63279; in the data active = inhibition above about 50%, passing the limit was not always enough
GASC-1 inh = inhibitors of GASC-1 histone demethylase, primary screen, biochemical, fluorescence, DELFIA europium | GST-JMJD2C(1-420) H3K9me3 demethylation | inhibition, % at 2.35 µM | 330,000 tested, 0.069% active | AID 2099, 2009;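 active = more than half of a compound's replicate wells show inhibition beyond 50%, single wells judged on their own value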;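 also: signal counts dimethyl H3K9 product captured on neutravidin plate; 0% = median of DMSO wells and 100% = 0.3 times that DMSO median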
TDP2 inh = human TDP2 enzyme inhibitors, primary screen, biochemical, epi absorbance, recombinant enzyme; Tyrosyl-DNA phosphodiesterase 2 (Homo sapiens), O95551; T5PNP hydrolysis, p-nitrophenol absorbance 415 nm; inhibition, % at 12.8 µM; 370,000 tested, 0.34% active; AID 720702, 2013;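 active = inhibition above the mean of all tested compounds plus 3 SD, set per campaign, cut at about 25% in these data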;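 also: 0% = DMSO with enzyme and 100% = buffer with substrate but no TDP2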
Target sequence (O95551 whole entry, looked up): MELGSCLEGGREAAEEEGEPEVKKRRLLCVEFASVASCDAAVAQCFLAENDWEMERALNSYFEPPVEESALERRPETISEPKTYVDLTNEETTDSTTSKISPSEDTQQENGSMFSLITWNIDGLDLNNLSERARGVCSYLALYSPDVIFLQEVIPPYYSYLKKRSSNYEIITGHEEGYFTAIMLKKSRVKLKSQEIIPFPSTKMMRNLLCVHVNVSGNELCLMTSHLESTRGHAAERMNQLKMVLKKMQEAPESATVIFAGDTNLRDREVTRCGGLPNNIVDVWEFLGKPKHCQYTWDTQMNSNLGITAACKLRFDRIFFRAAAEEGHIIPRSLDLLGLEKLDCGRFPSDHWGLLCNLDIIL
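Test system: Human TDP2 enzyme | Reagent: 5 mM T5PNP | Compound dosing: 12.8 µM single point, 1% DMSO | Incubation: Enzyme reaction with compound for 2 h at 37 °C | Technique: p-Nitrophenol epi absorbance | Read-out: % inhibition relative to enzyme-containing and enzyme-free wells | Benchmarks: High control without enzyme, low control DMSO plus TDP2 | Replicates: Singlicate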
GSTO1 confirm = GSTO1 inhibitor hit confirmation, counter-screen for RBBP9 inhibitor project, biochemical, fluorescence polarization, triplicate. shares compounds with GSTO1 counter. inhibition, % at 5.96 µM. 2,400 tested, 54% active. AID 2176, 2009. recombinant GSTO1, probe fluorescence polarization;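 active = inhibition above the primary screen's cutoff, its mean inhibition plus 3 SD, cut at about 35% in these data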;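 also: loss of polarization as inhibitors block binding of rhodamine sulfonate ester activity probe; 0% = GSTO1 with DMSO and 100% = wells lacking GSTO1 enzyme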
Active calls of the source: *.

Results for O=c1cc2oc3cc(O)c(O)cc3c(-c3ccccc3[N+](=O)[O-])c-2cc1O ?
PAD4 FP inh: -3.2; Apaf-1 inh: 19.8; GSTO1 counter: 49.6*; UBC9 SUMO inh: inconclusive; GASC-1 inh: 57.3*; TDP2 inh: 3.0; GSTO1 confirm: 40.8*

Results for CCc1ccc(NC(=O)C(CC)Sc2nc3cc4c(cc3c(=O)n2Cc2ccco2)OCO4)cc1 (stereo not drawn) ?
PAD4 FP inh: 0.1; Apaf-1 inh: 18.9; GSTO1 counter: 0.5; UBC9 SUMO inh: 54.1*; GASC-1 inh: 5.5; TDP2 inh: -2.5

Results for O=C(N(c1ccccc1)c1ccccc1)N(c1ccccc1)c1ccccc1 ?
PAD4 FP inh: -0.4; Apaf-1 inh: -9.9; GSTO1 counter: 12.5; UBC9 SUMO inh: 0.3; GASC-1 inh: -6.8; TDP2 inh: -5.4

How did COCCCN1C(=O)[C@H](CC(=O)NCc2ccccc2)[C@]2(C(=O)OC)CCCCC=C12 do in these assays?
TDP2 inh: 0.0

What do the screens show for `COc1ccc(-n2nc3ccc(N)cc3n2)cc1`?
TDP2 inh: 13.9

How did C[C@H](CCCCC1(C)OCCO1)CCC(=O)N(c1ccccc1)c1ccccc1 do in these assays?
TDP2 inh: -3.3

How did Cc1cc(C)nc(NC(N)=NC(C)c2ccccc2)n1 (stereo not drawn) do in these assays?
PAD4 FP inh: 1.7; Apaf-1 inh: 2.4; GSTO1 counter: 9.8; UBC9 SUMO inh: 16.1; GASC-1 inh: 51.0*; TDP2 inh: -1.4

What do the screens show for `C/C(=N/NC(=O)c1ccoc1C)c1cccs1`?
TDP2 inh: -6.8

How did CCOC(=O)[C@@]12CCC3=C1N(CCC3)C(=O)[C@H](CC(=O)N1CCSCC1)C2 do in these assays?
TDP2 inh: 2.9

What do the screens show for `CNc1ccc(Br)cc(C(=O)/C=C/c2ccc3c(c2)OCO3)c1=O`?
PAD4 FP inh: -3.1; Apaf-1 inh: 28.3; GSTO1 counter: 54.8*; UBC9 SUMO inh: 23.2; GASC-1 inh: 7.5; TDP2 inh: -0.3; GSTO1 confirm: 15.6

How did COc1ccc2nc(N3CCC(C)CC3)c(C#N)cc2c1 do in these assays?
PAD4 FP inh: -12.5; Apaf-1 inh: 34.1; GSTO1 counter: 9.7; UBC9 SUMO inh: 16.8; GASC-1 inh: 2.7; TDP2 inh: -1.7

What do the screens show for `CCCCCOC(=O)Cn1c(=O)oc2ccccc21`?
PAD4 FP inh: 2.9; Apaf-1 inh: 2.0; GSTO1 counter: 6.0; UBC9 SUMO inh: -8.3; GASC-1 inh: -8.9; TDP2 inh: -0.6

How did Cc1c(N=C2C=C(Br)C(=O)C(Br)=C2)c(=O)n(-c2ccccc2)n1C do in these assays?
Apaf-1 inh: 30.6; UBC9 SUMO inh: inconclusive; TDP2 inh: 61.1*

Results for COC[C@H]1CCCN1c1cccc2c1S(=O)(=O)N(C1CC1)CCCO2 ?
TDP2 inh: 0.5

Results for Cc1cccc(NC(=O)Cn2nnc(C(=O)Nc3ccc(F)c(Cl)c3)c2N)c1 ?
PAD4 FP inh: 4.6; Apaf-1 inh: -7.1; GSTO1 counter: 42.6*; UBC9 SUMO inh: 14.6; GASC-1 inh: 1.9; TDP2 inh: -5.5; GSTO1 confirm: 8.0

What do the screens show for `O=C1CC(CSc2ccc(Cl)cc2)=NN1`?
PAD4 FP inh: 3.8; Apaf-1 inh: 6.1; GSTO1 counter: 37.0*; UBC9 SUMO inh: -14.9; GASC-1 inh: 49.9; TDP2 inh: 16.2

Results for COc1ccc(C2C(C(=O)Nc3ccc(C)c(C)c3)CCC(=O)N2c2ccc(OC)cc2)cc1 (stereo not drawn) ?
TDP2 inh: 3.9

How did COC(=O)c1c(N)n(CCCN2CCOCC2)c2nc3ccccc3nc12 do in these assays?
PAD4 FP inh: -6.5; Apaf-1 inh: -71.9; GSTO1 counter: 6.4; UBC9 SUMO inh: 19.4; GASC-1 inh: -11.1; TDP2 inh: -4.5

What do the screens show for `N#Cc1ccccc1N1CCN(S(=O)(=O)c2ccc3c(c2)CCC(=O)N3)CC1`?
TDP2 inh: -6.5

How did N#CC1=C(N)OC2=C(C(=O)CCC2)[C@]12C(=O)N(CC(N)=O)c1ccccc12 do in these assays?
PAD4 FP inh: -0.5; Apaf-1 inh: -3.8; GSTO1 counter: 0.6; UBC9 SUMO inh: 1.7; GASC-1 inh: -2.3; TDP2 inh: 3.0

What do the screens show for `CC(C)CC(=O)Nc1ccc2oc(-c3cccnc3)nc2c1`?
PAD4 FP inh: 4.7; Apaf-1 inh: -7.0; GSTO1 counter: -2.8; UBC9 SUMO inh: 52.8*; GASC-1 inh: -2.5; TDP2 inh: 10.5

Results for CC(C)c1ccc(NS(=O)(=O)c2ccc3c(c2)oc(=O)n3C)cc1 ?
PAD4 FP inh: -1.2; Apaf-1 inh: 15.4; GSTO1 counter: 65.4*; UBC9 SUMO inh: 0.3; GASC-1 inh: -15.1; TDP2 inh: -2.3; GSTO1 confirm: 65.0*

Results for O=CN/C=C/c1cc(O)ccc1O ?
PAD4 FP inh: 2.2; Apaf-1 inh: 5.8; GSTO1 counter: 71.6*; UBC9 SUMO inh: 39.2; TDP2 inh: 5.6; GSTO1 confirm: 7.5

Results for Cc1nn(-c2cc(N3CCCCC3)ccc2N)c(=O)c2ccccc12 ?
PAD4 FP inh: 1.9; Apaf-1 inh: -19.2; GSTO1 counter: 7.7; UBC9 SUMO inh: -30.9; GASC-1 inh: 1.5; TDP2 inh: 3.7

How did C=CCN1[C@H](C)COc2cccc(F)c2S1(=O)=O do in these assays?
TDP2 inh: -17.9

What do the screens show for `COc1cc(OC)cc(-c2nc(-c3ccccc3OC)no2)c1`?
PAD4 FP inh: 3.1; Apaf-1 inh: 7.3; GSTO1 counter: 52.5*; UBC9 SUMO inh: -1.8; GASC-1 inh: 8.9; TDP2 inh: -0.5; GSTO1 confirm: 6.1

What do the screens show for `CCc1ccccc1OCC(=O)Nc1cccc(S(=O)(=O)NCc2ccco2)c1`?
PAD4 FP inh: -7.7; Apaf-1 inh: 25.3; GASC-1 inh: -4.5; TDP2 inh: -4.9

How did Cc1nn(Cc2ccc(Cl)cc2Cl)c(C)c1NC(=O)CCl do in these assays?
PAD4 FP inh: -4.2; Apaf-1 inh: -3.5; GSTO1 counter: 96.5*; UBC9 SUMO inh: -1.7; GASC-1 inh: 0.3; TDP2 inh: -4.3; GSTO1 confirm: 97.1*
